# The sample as a whole holds a higher share of hits than the screen did.
# H69AR growth 86K – proliferation blockers of H69AR lung cancer cells, primary screen, cell-based, human, 86K library; actives 6% (n = 85,000); viability, % at 10 µM; H69AR lung tumor viability, ATP luminescence, 72 h; hits give low values;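 active = viability at or below 40%; inactive = viability above 40%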;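 note: multidrug resistant small cell line overexpressing MRP-1 efflux transporter; 100% = mean luminescence of untreated control wells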
# HCT116 bCat-KO – primary screen for growth suppressors in beta-catenin knockout HCT116 cells (colon tumor, human); viability, % at 10 µM; HCT116 beta-catenin knockout viability, CellTiter-Glo, 60 h; hits give low values; actives 1.5% (n = 140,000); AID 818, 2007;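 active = viability at or under a set limit, the compound median less 4 SD, cut at about 6% in these data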;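 note: 0% = Hyamine 1622 control at 20 µM and 100% = untreated cell control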
# PTEN del growth – growth suppression of PTEN-null HCT116, primary screen, cell-based, CellTiter-Glo | AID 827, 2007 | actives 1.2% (n = 140,000) | viability, % at 10 µM | HCT116 PTEN-null viability, 60 h; hits give low values;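 active = viability at or below a set limit, 4 SD under the median of all tested compounds, cut at about 3.7% in these data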;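 note: PTEN knockout HCT116 line with beta catenin targeted HCT116 as companion control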
# Fibroblast inh – antiproliferative effect on LL 47 fibroblasts – human, LL 47 cells, CellTiter-Glo luminescence, primary screen; LL 47 human lung fibroblast viability, ATP luminescence; hits give low values; viability, % at 10 µM; actives 1.1% (n = 85,000); AID 719, 2007;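 active = viability at or below 50% in the single dose screen; inactive = viability above 50%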;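 note: compound exposure lasted 72 h before the ATP readout; 100% = median luminescence of untreated cell-only wells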
#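 Benchmarks: Cell-only wells, no compound | Test system: LL 47 human lung fibroblasts, passage 12 or lower | Input: 1,150 cells/well | Measured by: CellTiter-Glo luminescence measuring cellular ATP | Medium: IMEM, 15% FBS supplement | Schedule: Overnight attachment after seeding, then 72 h compound exposure at 37 °C | Doses: Compound addition at 0.1% DMSO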
# HUVEC inhibit – inhibitors of HUVEC proliferation, primary screen, cell-based, 384-well. CellTiter-Glo luminescence, 72 h; hits give low values. viability, % at 10 µM (by protocol). actives 1.1% (n = 86,000);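 active = viability at or below 30%; inactive = viability above 30%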;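 note: 100% = median luminescence of DMSO-only cell control wells on each plate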
# The depositor's hits bear a star; · = not tested or not shown.
SMILES,H69AR growth 86K,HCT116 bCat-KO,PTEN del growth,Fibroblast inh,HUVEC inhibit
CC(C)(C)c1ccc(C(=O)CC(=O)c2cc(Cl)ccc2O)cc1,25*,29,24,46*,7.6*
CCCN(CCC)C(=O)CC(c1ccccc1)c1cc(Br)ccc1O (stereo unspecified),3.5*,84,72,80,66
Cc1cccc(Nc2nc(-c3cccs3)cs2)n1,62,51,52,89,80
O=c1c2c(nc3c(-c4cccc(Br)c4)c[nH]n13)CCCC2,20*,15,8,59,45
COc1cc(Cl)c(C)cc1NC(=O)CSc1ccc(NC(C)=O)cc1,·,86,84,·,·
CCC(C(=O)NC(C)(C)C)N(C(=O)Cn1nnc(-c2ccccc2F)n1)c1cccc2c1CCCC2 (stereo unspecified),·,79,67,·,·
O=C(NC(=S)NCCC1=CCCCC1)c1cncc(Br)c1,·,87,88,·,·
O=C(Cc1sc(-c2ccccc2Cl)nc1-c1ccccc1)Nc1ccccc1,45,69,76,23*,66
CC[C@@H](C)[C@H](NC(=O)OC(C)(C)C)c1nnc(S(=O)(=O)Cc2cc(C)ccc2C)o1,0.2*,2.8*,3.8*,14*,39
OCCN1CCN(C(c2cccs2)c2ccc3cccnc3c2O)CC1 (stereo unspecified),40,14,10,58,57
CN1CCc2c(C#N)c(N3CCCCC3)nc(NCc3ccccc3)c2C1,3.4*,1.0*,1.4*,67,11*
COc1cc(N=c2ssnc2Cl)cc(OC)c1OC,1.7*,86,89,47*,56
Cn1c(=O)c2c(nc(Oc3ccc4c(c3)OCO4)n2Cc2ccc(Cl)cc2)n(C)c1=O,12*,100,69,·,12*
COc1ccc(N2C(=O)NC3CC2(C)Oc2ccc(Cl)cc23)cc1OC (stereo unspecified),26*,77,72,91,96
COC(=O)c1cn(CC(=O)N2C(C)CCCC2C)c2ccccc12 (stereo unspecified),75,96,99,109,99
CCCc1cc(=O)[nH]c(SCC)n1,·,89,105,97,90
CCOC(=O)C1=C(C)N(C)C(=O)NC1c1c(C)nn(-c2ccc(C)cc2)c1Cl (stereo unspecified),31*,78,·,90,88
Cc1ccc(-c2nc3n(n2)Cc2ccccc2-3)cc1,67,69,78,87,84
COc1ccc(C(C(=O)OC(C)CN(C)C)c2ccccc2)cc1 (stereo unspecified),·,86,101,·,·
Cc1ccc(C2CC(=O)Nc3cc4c(cc32)OCCO4)s1 (stereo unspecified),53,83,92,83,85
Cc1ccc(S(=O)(=O)Nc2ccc(Cl)cc2C(=O)c2ccc(F)cc2)cc1,·,73,60,·,·
CN(C)c1cccc(C(=O)OCC(=O)Nc2nccs2)c1,·,92,97,·,·
COc1ccc2nc(N=Nc3c(O)ccc4ccccc34)sc2c1,·,5.3*,7,·,·
Cc1ccc(-n2nnnc2C(Cl)c2nnnn2-c2ccc(C)cc2)cc1,·,1.6*,1.1*,·,·
O=C(NC(Nc1nc2ccc([N+](=O)[O-])cc2s1)(C(F)(F)F)C(F)(F)F)c1ccccc1Cl,·,1.7*,1.4*,·,·
SMILES,H69AR growth 86K,HCT116 bCat-KO,PTEN del growth,Fibroblast inh,HUVEC inhibit
CCC(C)(C)NC(=O)C(c1ccc(C)o1)N(Cc1cccs1)C(=O)Cn1nnc2ccccc21 (stereo unspecified),49,2.8*,2.4*,43*,79
O=S(=O)(c1ccc2c(c1)OCCO2)N1CCC(n2cnc3cc(F)ccc32)CC1,68,80,79,92,96
Cc1ccc2nc(N/N=C\c3ccc([N+](=O)[O-])o3)nc(-c3ccccc3)c2c1,13*,2.1*,3.0*,90,51
O=C(Nc1ccccc1N1CCOCC1)C1CCN(S(=O)(=O)c2ccccc2F)CC1,·,93,97,·,·
O=C(NCc1ccccn1)c1ccc(COc2ccc(Cl)cc2)o1,101,4.3*,6,96,96
CCN(CC)S(=O)(=O)c1ccc2oc(C(=O)NC(C)C)c(C)c2c1,29*,82,78,100,97
Cc1ccc(C(C)NC(=O)/C(C#N)=C\c2c(C)[nH]c3ccccc23)cc1 (stereo unspecified),·,93,97,·,·
O=C(Nc1ccc2oc(-c3ccccc3F)nc2c1)c1ncn[nH]1,·,101,85,·,·

# Bioassay records (PubChem)
